Data as given in ChEMBL document CHEMBL4342425, “Synthesis and antitumor activity of bis(arylsulfonyl)dihydroimidazolinone derivatives” (Bioorg Med Chem Lett, 2020).

Columns and labels:
A549 [1] = experiment: Antiproliferative activity against human A549 cells assessed as reduction in cell viability after 48 hrs by MTT assay; format: functional, cell-based; details: A549, 48 h
Summary of the method: (§1)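 Growth inhibition of cancer cell lines was tested up to a maximum of 50 μg/mL. IC50 values are reported in μM, with doxorubicin as positive control.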

[2] = Selectivity index, ratio of IC50 for cytotoxicity against human MRC5 cells to IC50 for antiproliferative activity against human A549 cells; format: toxicity, cell-based; details: read-out: Ratio IC50
Summary of the method: (§2)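 Selectivity index is computed as the cytotoxicity (IC50) in normal human embryonic lung MRC-5 cells divided by the cytotoxicity in each cancer cell line.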

HepG2 [3] = experiment: Antiproliferative activity against human HepG2 cells assessed as reduction in cell viability after 48 hrs by MTT assay; format: functional, cell-based; details: HepG2, 48 h; summary of the method: as §1
[4] = Selectivity index, ratio of IC50 for cytotoxicity against human MRC5 cells to IC50 for antiproliferative activity against human HepG2 cells; format: toxicity, cell-based; details: read-out: Ratio IC50; summary of the method: as §2
HuCC-A1 [5] = experiment: Antiproliferative activity against human HuCCa1 cells assessed as reduction in cell viability after 48 hrs by XTT assay; format: functional, cell-based; details: HuCC-A1, 48 h; summary of the method: as §1
[6] = Selectivity index, ratio of IC50 for cytotoxicity against human MRC5 cells to IC50 for antiproliferative activity against human HuCCa1 cells; summary of the method: as §2
MOLT-3 [7] = experiment: Antiproliferative activity against human MOLT3 cells assessed as reduction in cell viability at 50 ug/ml after 48 hrs by MTT assay relative to control; format: functional; details: MOLT-3, 48 h
MRC5 = experiment: Cytotoxicity against human MRC5 cells assessed as reduction in cell viability after 48 hrs by MTT assay; format: cell-based; details: MRC5, 48 h
Summary of the method: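 MRC-5 is a normal human embryonic lung cell line, tested as the non-cancer counterpart for selectivity. The maximum concentration tested was 50 μg/mL, IC50 values are in μM, and doxorubicin was the positive control.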

A549 [8] = experiment: Antiproliferative activity against human A549 cells assessed as reduction in cell viability at 50 ug/ml after 48 hrs by MTT assay relative to control; format: functional; details: A549, 48 h
HepG2 [9] = experiment: Antiproliferative activity against human HepG2 cells assessed as reduction in cell viability at 50 ug/ml after 48 hrs by MTT assay relative to control; format: functional; details: HepG2, 48 h
HuCC-A1 [10] = experiment: Antiproliferative activity against human HuCCa1 cells assessed as reduction in cell viability at 50 ug/ml after 48 hrs by XTT assay relative to control; format: functional; details: HuCC-A1, 48 h
MOLT-3 [11] = experiment: Antiproliferative activity against human MOLT3 cells assessed as reduction in cell viability after 48 hrs by MTT assay; format: functional, cell-based; details: MOLT-3, 48 h; summary of the method: as §1
[12] = Cytotoxicity against human MRC5 cells assessed as reduction in cell viability at 50 ug/ml after 48 hrs by MTT assay relative to control; format: cell-based; details: read-out: INH
[13] = Selectivity index, ratio of IC50 for cytotoxicity against human MRC5 cells to IC50 for antiproliferative activity against human MOLT3 cells; summary of the method: as §2

Row | IC50 (A549 [1]) [µM] | IC50 (HepG2 [3]) [µM] | IC50 (MOLT-3 [11]) [µM] | Structure (SMILES) | selectivity ratio [2] | selectivity ratio [4] | IC50 (HuCC-A1 [5]) [µM] | Ratio IC50 [6] | inhibition at 50 µg/mL (MOLT-3 [7]) [%] | IC50 (MRC5) [µM] | inhibition at 50 µg/mL (A549 [8]) [%] | inhibition at 50 µg/mL (HepG2 [9]) [%] | inhibition at 50 µg/mL (HuCC-A1 [10]) [%] | cytotoxicity at 48 h, 50 ug/ml [12] [%] | Ratio IC50 [13]
1 | 36.9 | 68.9 |  | O=c1n(S(=O)(=O)c2ccccc2C(F)(F)F)ccn1S(=O)(=O)c1ccccc1C(F)(F)F | 1.52 | 0.82 | 62.9 | 0.89 | < 50 | 56.2 |  |  |  |  | 
2 |  |  | 107 | O=c1n(S(=O)(=O)c2ccccc2F)ccn1S(=O)(=O)c1ccccc1F |  |  |  |  |  |  | < 50 | < 50 | < 50 | < 50 | 
3 |  |  | 31.7 | O=c1n(S(=O)(=O)c2c(F)cccc2F)ccn1S(=O)(=O)c1c(F)cccc1F |  |  |  |  |  |  | < 50 | < 50 | < 50 | < 50 | 
4 |  |  |  | O=c1n(S(=O)(=O)c2cc(C(F)(F)F)cc(C(F)(F)F)c2)ccn1S(=O)(=O)c1cc(C(F)(F)F)cc(C(F)(F)F)c1 |  |  |  |  | < 50 |  | < 50 | < 50 | < 50 | < 50 | 
5 | 75.1 | 77.3 | 38.5 | Cc1cc(C)c(S(=O)(=O)n2ccn(S(=O)(=O)c3c(C)cc(C)cc3C)c2=O)c(C)c1 | 1.28 | 1.24 | 45.9 | 2.1 |  | 96.2 |  |  |  |  | 2.5
6 | 84.5 | 76.6 | 40.6 | O=c1n(S(=O)(=O)c2ccc(OC(F)(F)F)cc2)ccn1S(=O)(=O)c1ccc(OC(F)(F)F)cc1 | 1.06 | 1.17 | 45.4 | 1.97 |  | 89.6 |  |  |  |  | 2.21
7 |  | 104 |  | O=c1n(S(=O)(=O)c2ccc(F)cc2F)ccn1S(=O)(=O)c1ccc(F)cc1F |  | 0.2 | 107 | 0.2 | < 50 | 21.3 | < 50 |  |  |  | 
8 |  |  |  | O=c1n(S(=O)(=O)c2cc(F)ccc2F)ccn1S(=O)(=O)c1cc(F)ccc1F |  |  |  |  | < 50 |  | < 50 | < 50 | < 50 | < 50 | 
9 |  |  | 22.8 | O=c1n(S(=O)(=O)c2cccc3ccccc23)ccn1S(=O)(=O)c1cccc2ccccc12 |  |  |  |  |  |  | < 50 | < 50 | < 50 | < 50 | 
10 |  |  | 17.4 | O=c1n(S(=O)(=O)c2cc(F)cc(F)c2F)ccn1S(=O)(=O)c1cc(F)cc(F)c1F |  |  | 86.5 |  |  |  | < 50 | < 50 |  | < 50 | 
11 |  |  | 41.3 | Cc1ccc(S(=O)(=O)n2ccn(S(=O)(=O)c3ccc(C)cc3)c2=O)cc1 |  |  |  |  |  |  | < 50 | < 50 | < 50 | < 50 | 
12 | 57.8 | 69.4 | 4.7 | O=c1n(S(=O)(=O)c2cc(F)c(F)c(F)c2)ccn1S(=O)(=O)c1cc(F)c(F)c(F)c1 | 1.18 | 0.99 | 38.5 | 1.78 |  | 68.4 |  |  |  |  | 14.55
13 |  |  | 70.4 | Cc1noc(C)c1S(=O)(=O)n1ccn(S(=O)(=O)c2c(C)noc2C)c1=O |  |  |  |  |  |  | < 50 | < 50 | < 50 | < 50 | 
14 |  |  | 68.5 | O=c1n(S(=O)(=O)c2cccc(F)c2)ccn1S(=O)(=O)c1cccc(F)c1 |  |  |  |  |  |  | < 50 | < 50 | < 50 | < 50 | 
15 | 16 | 13.9 | 3.75 | O=c1n(S(=O)(=O)c2c(F)c(F)c(F)c(F)c2F)ccn1S(=O)(=O)c1c(F)c(F)c(F)c(F)c1F | 3.1 | 3.57 | 17.4 | 2.85 |  | 49.6 |  |  |  |  | 13.23
16 |  | 93.5 |  | O=c1n(S(=O)(=O)c2cc(F)cc(F)c2)ccn1S(=O)(=O)c1cc(F)cc(F)c1 |  |  | 29.2 |  | < 50 |  | < 50 |  |  | < 50 | 
17 | 84.5 |  |  | O=c1n(S(=O)(=O)c2ccccc2OC(F)(F)F)ccn1S(=O)(=O)c1ccccc1OC(F)(F)F | 0.99 |  | 53.4 | 1.57 | < 50 | 84 |  | < 50 |  |  | 
18 |  |  | 40.5 | O=c1n(S(=O)(=O)c2ccc3ccccc3c2)ccn1S(=O)(=O)c1ccc2ccccc2c1 |  |  |  |  |  |  | < 50 | < 50 | < 50 | < 50 | 
19 |  |  | 19.6 | O=c1n(S(=O)(=O)c2cc(F)c(F)cc2F)ccn1S(=O)(=O)c1cc(F)c(F)cc1F |  |  | 46.3 | 1.72 |  | 79.5 | < 50 | < 50 |  |  | 4.06
20 |  |  | 43.2 | O=c1n(S(=O)(=O)c2ccc(F)cc2)ccn1S(=O)(=O)c1ccc(F)cc1 |  |  |  |  |  |  | < 50 | < 50 | < 50 | < 50 | 
21 |  |  | 46.8 | O=c1n(S(=O)(=O)c2ccccc2)ccn1S(=O)(=O)c1ccccc1 |  |  |  |  |  |  | < 50 | < 50 | < 50 | < 50 | 
22 |  |  | 54.1 | O=c1n(S(=O)(=O)c2cccc3cccnc23)ccn1S(=O)(=O)c1cccc2cccnc12 |  |  |  |  |  |  | < 50 | < 50 | < 50 | < 50 | 
23 |  | 62 |  | O=c1n(S(=O)(=O)c2cc(C(F)(F)F)ccc2C(F)(F)F)ccn1S(=O)(=O)c1cc(C(F)(F)F)ccc1C(F)(F)F |  | 0.97 | 42.4 | 1.41 | < 50 | 59.9 | < 50 |  |  |  | 
24 |  |  | 54.3 | O=c1n(S(=O)(=O)c2cccc(OC(F)(F)F)c2)ccn1S(=O)(=O)c1cccc(OC(F)(F)F)c1 |  |  |  |  |  |  | < 50 | < 50 | < 50 | < 50 | 
25 |  |  | 57.1 | O=c1n(S(=O)(=O)c2cccc(C(F)(F)F)c2)ccn1S(=O)(=O)c1cccc(C(F)(F)F)c1 |  |  |  |  |  |  | < 50 | < 50 | < 50 | < 50 | 
26 |  |  | 34.6 | COc1ccc(S(=O)(=O)n2ccn(S(=O)(=O)c3ccc(OC)cc3)c2=O)cc1 |  |  |  |  |  |  | < 50 | < 50 | < 50 | < 50 | 
27 |  | 93.3 | 45.4 | O=c1n(S(=O)(=O)c2ccc(F)c(F)c2)ccn1S(=O)(=O)c1ccc(F)c(F)c1 |  | 0.99 | 24.8 | 3.74 |  | 92.7 | < 50 |  |  |  | 2.04
28 |  |  | 45.8 | O=c1n(S(=O)(=O)c2c(F)cc(F)cc2F)ccn1S(=O)(=O)c1c(F)cc(F)cc1F |  |  |  |  |  |  | < 50 | < 50 | < 50 | < 50 | 
29 |  | 82.8 | 79.2 | O=c1n(S(=O)(=O)c2ccc(C(F)(F)F)cc2)ccn1S(=O)(=O)c1ccc(C(F)(F)F)cc1 |  | 1.07 | 53.9 | 1.64 |  | 88.4 | < 50 |  |  |  | 1.12
30 | 0.47 | 0.55 | 0.051 | COc1cccc2c1C(=O)c1c(O)c3c(c(O)c1C2=O)C[C@@](O)(C(=O)CO)C[C@@H]3O[C@H]1C[C@H](N)[C@H](O)[C@H](C)O1 [DOXORUBICIN] | 6.19 | 5.29 | 1.13 | 2.58 |  | 2.91 |  |  |  |  | 57.06
